HCV NS3 hel inh: inhibitors of HCV NS3 helicase, primary screen, biochemical, Cy5 molecular beacon fluorescence; 290,000 tested, 0.56% active; NS3 helicase DNA unwinding; inhibition, % at 10.9 µM;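 active = inhibition above the mean of all tested compounds plus 3 SD, set per campaign, cut at about 35% in these data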;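 also: 0% = DMSO wells and 100% = thioflavine S control wells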
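Material: hepatitis C virus NS3 helicase domain fragment enzyme; measured by: Cy5 fluorescence, 0 and 60 min reads; control set: DMSO and thioflavine S; incubation: 60 min unwinding reaction at 25 °C after ATP addition; read-out basis: % inhibition from 60/0 min fluorescence ratio, DMSO 0%, thioflavine S 100%; repeats: singlicate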
HSF1 inhib: HSF1 inhibitors in luciferase reporter cells, primary screen, cell-based, NIH3T3, luminescence; NIH3T3-HGL HSE-luciferase, MG132-induced, luminescence 8 h; hits give low values; activity change, negative = inhibition, % at 7.5 µM (by protocol); 300,000 tested, 0.77% active; AID 2098, 2009;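 active = more than half of replicate wells show activity change below -50%, luminescence cut by over half; inconclusive = some wells, but at most half, below -50%; inactive = no replicate well below -50%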;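 also: luciferase reports HSF-1 transcriptional activity via heat shock element; 0% = median of DMSO wells and -100% = zero luminescence signal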
HSP90 refold inh: HSP90 inhibitors, primary screen, cell lysate, luminescence; AID 1789, 2009; inhibition, % at 5.6 µM; Rabbit reticulocyte lysate, luciferase refolding luminescence, 3 h; 290,000 tested, 0.91% active; Heat shock protein HSP 90 (rabbit reticulocyte lysate; luciferase refolding);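 active = inhibition above the screen-wide mean plus 3 SD, computed separately per campaign, cut at about 16% in these data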;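 also: 0% = DMSO wells and 100% = 60 µM geldanamycin wells; inhibitors lower the luminescence because luciferase stays unfolded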
HCV core dimer: inhibitors of HCV core protein dimerization, primary screen, biochemical, TR-FRET, high-throughput; TR-FRET GST/Flag-core106 dimerization, 1536-well; AID 1899, 2009; inhibition, % at 5 µM; 300,000 tested, 0.33% active;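 active = inhibition above the mean of all tested compounds plus 3 SD, set per screening campaign, cut at about 45% in these data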
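Assay system: Tagged HCV core106 pair (GST and Flag) | Buffer or medium: KF-containing HEPES buffer, pH 7.45, DTT, CHAPS, BSA | Also added: Eu donor and XL665 acceptor anti-tag antibodies | Dosing: One concentration, 5 µM, in 0.5% DMSO | Timing: 4 h at 22.5 °C | Technique: TR-FRET 671 and 617 nm emission | Repeats: Singlicate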
DNA FID counter: compounds displacing fluorescent DNA intercalator, primary screen, artefact control for HCV NS3 helicase inhibitor project, biochemical, FID fluorescence. DNA fluorescent intercalator displacement. 290,000 tested, 0.17% active. AID 1845, 2009. inhibition, % at 7.9 µM; in the data active = inhibition above about 37%;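 also: 0% = vehicle and 100% = reference compound; higher means more ethidium bromide displaced from hairpin DNA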
HSF1 activator: HSF-1 activators, primary screen, NIH3T3-HGL cells, MG132 stress, luminescence, single point; activation, % at 9 µM; 300,000 tested, 1.7% active; NIH3T3-HGL HSF-1 luciferase reporter, 8 h; 100% = twice DMSO control signal;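 active = mean replicate activation of at least 50% with a set share of replicates each reaching 50%; inconclusive = only one of those two conditions met; inactive = mean below 50% and too few replicates reaching it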;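 also: 0% = median of the neutral control wells and 100% = twice that signal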
HSP90 inh confirm: HSP90 inhibitors, confirmation, cell lysate, luminescence; shares compounds with HSP90 refold inh; rabbit reticulocyte lysate, luciferase refolding luminescence, 3 h; inhibition, % at 5.9 µM; 2,300 tested, 64% active; in the data active = inhibition above about 18%;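 also: 0% = vehicle wells and 100% = reference inhibitor wells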
FLuc counter: firefly luciferase inhibitors, HSP90 counter-screen, confirmation, artefact control for HSP90 inhibitor project, biochemical, luminescence, triplicate; shares compounds with HSP90 refold inh; purified native firefly luciferase; inhibition, % at 5.9 µM; 2,300 tested, 48% active; AID 1847, 2009;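 active = inhibition above the mean inhibition of all tested sample wells plus 3 SD, cut at about 10% in these data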;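 also: 0% = DMSO with luciferase and 100% = wells lacking luciferase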
Target sequence (P08659 whole entry, looked up): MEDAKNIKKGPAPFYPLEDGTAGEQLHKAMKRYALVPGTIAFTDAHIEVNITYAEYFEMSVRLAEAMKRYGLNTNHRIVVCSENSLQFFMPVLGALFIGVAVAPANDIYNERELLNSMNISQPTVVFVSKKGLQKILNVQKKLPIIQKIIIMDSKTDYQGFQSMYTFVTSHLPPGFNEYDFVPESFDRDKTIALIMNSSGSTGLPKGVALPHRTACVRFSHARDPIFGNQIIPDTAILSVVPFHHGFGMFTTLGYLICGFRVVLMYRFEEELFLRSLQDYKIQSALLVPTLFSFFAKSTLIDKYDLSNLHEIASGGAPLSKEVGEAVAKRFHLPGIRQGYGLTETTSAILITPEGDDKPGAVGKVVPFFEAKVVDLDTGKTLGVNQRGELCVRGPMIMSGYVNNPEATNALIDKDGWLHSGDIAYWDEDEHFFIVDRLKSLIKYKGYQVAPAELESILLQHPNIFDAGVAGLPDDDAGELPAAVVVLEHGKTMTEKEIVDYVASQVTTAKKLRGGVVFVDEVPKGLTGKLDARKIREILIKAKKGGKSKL
Starred values were filed as active, the others as inactive; u = inconclusive; x = no result given. Hits are enriched below; roughly 3.9% of the tested compounds scored in any of these assays.

SMILES	HCV NS3 hel inh	HSF1 inhib	HSP90 refold inh	HCV core dimer	DNA FID counter	HSF1 activator	HSP90 inh confirm	FLuc counter
CCOC(=O)COc1ccc(S(=O)(=O)Nc2ccc(C)cc2)cc1	4	8	4	7	-19	21	x	x
Cc1c(/C(O)=C2\C(=O)C(=O)N(CCN(C)C)C2c2ccco2)cnn1-c1ccccc1 (stereo unspecified)	10	-46	52*	-2	0	-50	21*	10*
Cc1cccnc1Nc1nc(-c2ccc(O)cc2)cs1	-10	-5	1	-5	5	14	x	x
Cc1ccc(C(=O)/C=C2\NCC(C)NC2=O)cc1 (stereo unspecified)	12	3	37*	1	-2	20	56*	43*
COc1ccccc1Nc1nnc(SCC2CCCCO2)s1 (stereo unspecified)	5	0	32*	2	-36	22	38*	39*
O=C(Nc1nc2ccccc2[nH]1)NC1CCCCC1	14	4	23*	-16	-13	20	24*	6
Fc1ccc(-c2csc3ncnc(Nc4ccc(N5CCOCC5)cc4)c23)cc1	-6	-5	-2	7	-32	8	x	x
C(=N\Nc1nc2ccccc2s1)/c1cccs1	-19	15	-1	-14	8	u	x	x
C/C(=N/Nc1ccc(C(=O)O)cc1)c1ccc(O)c(O)c1O	4	-12	29*	-30	-3	-11	54*	45*
CC(=O)N(C(C)=O)n1c(/C=C/c2ccc([N+](=O)[O-])cc2)nc2ccccc2c1=O	19	6	-1	0	4	17	x	x
CCOC(=O)N1N=C(c2ccc(OC)cc2)CC1(O)C(F)(F)F (stereo unspecified)	1	20	22*	-5	-10	29	39*	26*
CC(C)(C)NC(=S)NCc1ccncc1	19	-7	23*	3	1	7	-2	-4
Cc1nc2c(-c3ccc(F)cc3)cnn2c(N)c1-c1ccc(F)cc1	-26	-56*	47*	-2	-2	-62	50*	49*
C/C(=C\c1ccccc1)C(=O)Nc1ccc(Cl)cn1	-6	45	18*	0	-6	40	25*	21*
CCOC(=O)C1=C2N(C)c3ccccc3N2CCC1=O	-3	x	-3	-4	-5	x	x	x
O=c1c2sc(-c3ccccc3)cc2nc2n1CCC2	-4	0	24*	0	-4	6	48*	32*
O=[N+]([O-])c1ccc(/C=C/c2ccc3ccccc3n2)cc1	1	8	21*	21	-4	u	66*	54*
CC(C)(C)N=C1NN=C(c2cc3ccccc3o2)CS1	-3	-34	20*	-1	-2	-50	29*	23*
CSc1cccc(NS(=O)(=O)c2cn(C)cn2)c1	17	-4	1	-3	-7	10	x	x
O=C(NCc1cccnc1)c1cc2ccccc2oc1=O	1	-4	1	-2	-1	23	x	x
NC(=S)N/N=C/c1cn(-c2ccccc2)nc1-c1cccnc1	3	4	30*	4	-18	4	1	-8
O=C(c1ccc([N+](=O)[O-])cc1)N1CCN(C(=O)c2ccco2)CC1	4	-1	21*	-1	-2	-2	3	-4
CNC(=S)N/N=C/c1ccc(-c2cccc(C(=O)O)c2)o1	17	-60*	26*	-12	-12	-66	15	0
N#CC1(C#N)COC23CCCCC2C1(C#N)C(=N)O3 (stereo unspecified)	15	-70*	18*	2	-3	-76	-6	-13
CC(OC(=O)c1ccc2c(c1)OCCO2)C(=O)NC1CCCCC1C (stereo unspecified)	x	2	x	-4	x	-2	x	x
SMILES	HCV NS3 hel inh	HSF1 inhib	HSP90 refold inh	HCV core dimer	DNA FID counter	HSF1 activator	HSP90 inh confirm	FLuc counter
Cc1cc(/C=C2\SC(=S)NC2=O)c(C)n1C	23	-4	-1	0	-2	9	x	x
Cc1ccc(-c2ccc(/C=N/NC(=O)c3ccccc3O)o2)cc1	10	-16	22*	1	-5	-5	-3	-11
Cc1cc(C)nc(NC(=O)c2ccc(Br)cc2)n1	-3	-3	-1	8	0	-14	x	x
CNc1nnc(-c2ccc(N(C)C)cc2)s1	3	x	20*	-16	-1	x	47*	37*
O=C(NCc1ccc(F)cc1)C1CC(=O)N(C2CCCCCCC2)C1 (stereo unspecified)	11	6	3	-15	-45	3	x	x
Cc1cccc(/C(N)=N/OC(=O)Cc2cccc3ccccc23)c1	4	7	-4	-4	-1	30	x	x
Cc1cc(C)c(NC(=O)CN2CCC(NC(=O)NC3CCCCC3)CC2)c(C)c1	9	-3	0	-4	2	2	x	x
Cc1ccc(NC2=Nc3ccccc3CS2)cc1	-7	-11	26*	6	-3	6	48*	43*
CCCCc1nnc(NC(=O)C2CC(=O)N(c3ccc4c(c3)OCCO4)C2)s1 (stereo unspecified)	-6	-7	0	-10	-1	-7	x	x
CC(C)CCC(C(=O)NC(C)c1ccccc1)C(=O)NC(C)c1ccccc1 (stereo unspecified)	-3	6	-3	4	-26	25	x	x
Cc1ccc(S(=O)(=O)CCC(=O)c2ccc(F)cc2)cc1	-6	-5	-4	0	-15	-3	x	x
COCCn1c(C)cc(C(=O)COC(=O)c2ccc([N+](=O)[O-])o2)c1C	-2	-5	6	-1	-2	-17	x	x
Cc1cc(/C=N/NC(=O)c2cccc(F)c2)c(C)n1-c1ccccc1	-2	-17	25*	2	-2	-21	48*	47*
CC(=O)c1ccc(NC(=O)Cn2cnc(S(=O)(=O)N3CCCC3)c2)cc1	7	2	26*	-11	-4	-16	0	-4
O=C(c1sc2cc(F)ccc2c1Cl)N1CCN(c2ccccc2)CC1	2	-1	2	-1	-7	6	x	x
COc1ccc(/C=N/Nc2ccc(C(=O)O)cc2)c(OC)c1OC	-2	0	-1	-19	-11	1	x	x
CN(CC(=O)N1CCc2ccccc21)S(=O)(=O)c1ccc(Br)s1	-10	8	-5	3	-16	3	x	x
